Experimental data taken from ChEMBL document CHEMBL3351748, “Synthesis and anticonvulsant activity of novel purine derivatives” (Eur J Med Chem, 2014).
Active and inactive are the calls of the source. The calls are words filed in the database; no cut-off is given here.

Tests used:
Mus musculus [1] = assay: Anticonvulsant activity in Kunming mouse assessed as protection against MES-induced seizures at 100 mg/kg, ip after 0.5 hrs by MES test; format: functional, organism-based; parameters: dose 100 mg/kg
Outline: (§1)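 KunMing mice (18-22 g), compounds in DMSO given i.p. at 30 and 100 mg/kg, 3 animals per dose. Examined 0.5 h after dosing; current applied 0.2 s through corneal electrodes. Protection scored as abolition of hind-leg tonic maximal extension; reported as animals protected/animals tested.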

Mus musculus [2] = assay: Anticonvulsant activity in Kunming mouse assessed as protection against MES-induced seizures at 30 mg/kg, ip after 0.5 hrs by MES test; format: functional, organism-based; parameters: dose 30 mg/kg; outline: as §1
Mus musculus [3] = assay: Anticonvulsant activity in ip dosed Kunming mouse assessed as protection against MES-induced seizures after 0.5 hrs by MES test; format: functional
Outline: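 KunMing mice (18-22 g) dosed i.p., compounds dissolved in DMSO; corneal-electrode shock (0.2 s) 30 min after administration. Endpoint is abolition of hind-leg tonic extension. ED50 is the dose protecting 50% of animals, given with 95% confidence intervals.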

Mus musculus [4] = assay: Protective index, ratio of intraperitoneal neurotoxic TD50 against Kunming mouse by rotarod test to intraperitoneal anticonvulsant ED50 in Kunming mouse by MES test
Outline: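 Protective index is TD50/ED50. Both come from i.p. dosing in KunMing mice: ED50 from protection of hind-leg tonic extension in the 0.5 h MES test, TD50 from failure to stay 1 min on the 10 rpm rotarod.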

[5] = Toxicity in ip dosed Kunming mouse assessed as inability of animal to maintain equilibrium on rod for at least 1 min in each trial by rotarod test; format: organism-based; settings: in vivo
Outline: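 Mice pre-trained on a rotarod (3.2 cm diameter, 10 rpm), then dosed i.p. Neurotoxicity scored as failure to keep balance on the rod for at least 1 min in each trial. TD50 is the dose giving minimal neurotoxicity in 50% of animals.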

Mus musculus [6] = organism: Mus musculus; assay: Protective index, ratio of oral neurotoxic TD50 against Kunming mouse by rotarod test to oral anticonvulsant ED50 in Kunming mouse by MES test
[7] = Toxicity in orally dosed Kunming mouse assessed as inability of animal to maintain equilibrium on rod for at least 1 min in each trial by rotarod test; format: organism-based; settings: in vivo, po
Outline: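 Rotarod test (3.2 cm rod, 10 rpm) in trained mice after oral dosing in 0.5% methylcellulose, tested at the 1.5 h time of peak effect. Toxicity is failure to stay on the rod for at least 1 min per trial. TD50 is the median dose for minimal neurotoxicity.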

Mus musculus [8] = assay: Anticonvulsant activity in Kunming mouse assessed as protection against sc-PTZ-induced mortality 50 mg/kg, sc administered 30 mins before PTZ injection; format: functional; settings: route subcutaneous
Outline: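 KunMing mice (18–22 g), 10 per group, given test agent dissolved in DMSO. Thirty minutes later, PTZ 85 mg/kg in saline was injected s.c. Animals were held in individual cages and watched for 0.5 h. Clonic seizures, tonic seizures and deaths were counted, and mortality was expressed as % inhibition.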

Mus musculus [9] = assay: Anticonvulsant activity in Kunming mouse assessed as protection against sc-PTZ-induced tonic seizures 50 mg/kg, sc administered 30 mins before PTZ injection; format: functional; settings: route subcutaneous
Outline: (§2)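 Mice, 10 per group, dosed at 50 mg/kg. PTZ 85 mg/kg in saline given s.c. 30 min later. Animals housed individually and watched for 0.5 h. Clonic seizures, tonic seizures (usually maximal hind-leg extension) and deaths counted as percent inhibition.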

Mus musculus [10] = assay: Anticonvulsant activity in Kunming mouse assessed as protection against sc-PTZ-induced clonic seizures 50 mg/kg, sc administered 30 mins before PTZ injection; format: functional; settings: route subcutaneous; outline: as §2
Mus musculus [11] = assay: Anticonvulsant activity in orally dosed Kunming mouse assessed as protection against MES-induced seizures after 1.5 hrs by MES test; settings: po
Mus musculus [12] = assay: Anticonvulsant activity in orally dosed Kunming mouse assessed as time of peak effect for protection against MES-induced seizures […] by MES test; format: functional

Fc1cccc(Cn2cnc3c2ncn2cnnc32)c1
Activity (Mus musculus [1]): inactive | Activity (Mus musculus [2]): inactive

CCCCCCCCn1cnc2c(-n3cncn3)ncnc21
ED50 (Mus musculus [3]): 33.2 mg/kg | Activity (Mus musculus [1]): Active | Activity (Mus musculus [2]): Active | Ratio TD50/ED50 (Mus musculus [4]): 7.4 | TD50 at 1 min [5]: 247 mg/kg

CCCCCCCCCCn1cnc2c(-n3cccn3)ncnc21
ED50 (Mus musculus [3]): 66.5 mg/kg | Activity (Mus musculus [1]): Active | Activity (Mus musculus [2]): inactive | Ratio TD50/ED50 (Mus musculus [4]): 3.6 | TD50 at 1 min [5]: 241 mg/kg

CCCCCCCCCCn1cnc2c(-n3cncn3)ncnc21
ED50 (Mus musculus [3]): 23.4 mg/kg | Ratio TD50/ED50 (Mus musculus [6]): >38.1 | Activity (Mus musculus [1]): Active | TD50 at 1 min [7]: > 1500 mg/kg | Activity (Mus musculus [2]): Active | inhibition in vivo at 50 mg/kg (Mus musculus [8]): 70% | inhibition in vivo at 50 mg/kg (Mus musculus [9]): 90% | Ratio TD50/ED50 (Mus musculus [4]): >25.6 | inhibition in vivo at 50 mg/kg (Mus musculus [10]): 20% | TD50 at 1 min [5]: > 700 mg/kg | ED50 (Mus musculus [11]): 39.4 mg/kg | Time (Mus musculus [12]): 1.5 h

COc1ccc(Cn2cnc3c(-n4cncn4)ncnc32)cc1
Activity (Mus musculus [1]): inactive | Activity (Mus musculus [2]): inactive

Clc1ccccc1Cn1cnc2c1ncn1cnnc21
ED50 (Mus musculus [3]): 51.9 mg/kg | Activity (Mus musculus [1]): Active | Activity (Mus musculus [2]): inactive | Ratio TD50/ED50 (Mus musculus [4]): 6.1 | TD50 at 1 min [5]: 315 mg/kg

CCCCCCCn1cnc2c(-n3cncn3)ncnc21
ED50 (Mus musculus [3]): 31.5 mg/kg | Activity (Mus musculus [1]): Active | Activity (Mus musculus [2]): Active | Ratio TD50/ED50 (Mus musculus [4]): 3.3 | TD50 at 1 min [5]: 105 mg/kg

c1ccc(Cn2cnc3c(-n4cncn4)ncnc32)cc1
ED50 (Mus musculus [3]): 66.6 mg/kg | Activity (Mus musculus [1]): Active | Activity (Mus musculus [2]): inactive | Ratio TD50/ED50 (Mus musculus [4]): 4.7 | TD50 at 1 min [5]: 315 mg/kg

CCCCn1cnc2c1ncn1cnnc21
Activity (Mus musculus [1]): inactive | Activity (Mus musculus [2]): inactive

Fc1ccccc1Cn1cnc2c(-n3cccn3)ncnc21
Activity (Mus musculus [1]): Active | Activity (Mus musculus [2]): inactive

Cc1cn(-c2ncnc3c2ncn3Cc2ccccc2F)cn1
Activity (Mus musculus [1]): inactive | Activity (Mus musculus [2]): inactive

Fc1ccccc1Cn1cnc2c1ncn1cnnc21
Activity (Mus musculus [1]): Active | Activity (Mus musculus [2]): inactive

Fc1ccc(Cn2cnc3c(-n4cncn4)ncnc32)cc1
Activity (Mus musculus [1]): inactive | Activity (Mus musculus [2]): inactive

CCCCCn1cnc2c(-n3cncn3)ncnc21
Activity (Mus musculus [2]): inactive

CCCCCCCCCCn1cnc2c1ncn1cnnc21
Activity (Mus musculus [1]): inactive | Activity (Mus musculus [2]): inactive

CCCCCCn1cnc2c(-n3cncn3)ncnc21
ED50 (Mus musculus [3]): 43.9 mg/kg | Activity (Mus musculus [1]): Active | Activity (Mus musculus [2]): inactive | Ratio TD50/ED50 (Mus musculus [4]): 4.8 | TD50 at 1 min [5]: 210 mg/kg

Fc1ccc(Cn2cnc3c2ncn2cnnc32)cc1
Activity (Mus musculus [1]): inactive | Activity (Mus musculus [2]): inactive

NC(=O)N1c2ccccc2C=Cc2ccccc21 [CARBAMAZEPINE]
ED50 (Mus musculus [3]): 11.8 mg/kg | Ratio TD50/ED50 (Mus musculus [6]): 12 | TD50 at 1 min [7]: 329 mg/kg | inhibition in vivo at 50 mg/kg (Mus musculus [8]): 80% | inhibition in vivo at 50 mg/kg (Mus musculus [9]): 100% | Ratio TD50/ED50 (Mus musculus [4]): 6.4 | inhibition in vivo at 50 mg/kg (Mus musculus [10]): 0% | ED50 (Mus musculus [11]): 27.3 mg/kg

CCCCCCCCCCn1cnc2c(Sc3ncn[nH]3)ncnc21
Activity (Mus musculus [1]): inactive | Activity (Mus musculus [2]): inactive

Clc1ccccc1Cn1cnc2c(-n3cncn3)ncnc21
Activity (Mus musculus [2]): inactive

Clc1cccc(Cn2cnc3c(-n4cncn4)ncnc32)c1
ED50 (Mus musculus [3]): 65.4 mg/kg | Activity (Mus musculus [1]): Active | Activity (Mus musculus [2]): inactive | Ratio TD50/ED50 (Mus musculus [4]): 7.5 | TD50 at 1 min [5]: 488 mg/kg

Fc1ccccc1Cn1cnc2c(-n3cncn3)ncnc21
ED50 (Mus musculus [3]): 29.9 mg/kg | Activity (Mus musculus [1]): Active | Activity (Mus musculus [2]): Active | Ratio TD50/ED50 (Mus musculus [4]): 15 | TD50 at 1 min [5]: 449 mg/kg

Cc1ccc(Cn2cnc3c(-n4cncn4)ncnc32)cc1
Activity (Mus musculus [1]): inactive | Activity (Mus musculus [2]): inactive

CCCCCCCCCCn1cnc2c(-n3cnc(C)c3)ncnc21
ED50 (Mus musculus [3]): 67.5 mg/kg | Activity (Mus musculus [1]): Active | Activity (Mus musculus [2]): inactive | Ratio TD50/ED50 (Mus musculus [4]): 2.9 | TD50 at 1 min [5]: 196 mg/kg

CCCCCn1cnc2c1ncn1cnnc21
Activity (Mus musculus [1]): Active | Activity (Mus musculus [2]): inactive

CCCCCCCCCCCCCCn1cnc2c(-n3cncn3)ncnc21
Activity (Mus musculus [1]): inactive | Activity (Mus musculus [2]): inactive

CCCCCCCn1cnc2c1ncn1cnnc21
Activity (Mus musculus [1]): Active | Activity (Mus musculus [2]): inactive

CCCCCCCCCCCCn1cnc2c(-n3cncn3)ncnc21
Activity (Mus musculus [2]): inactive

COc1ccc(Cn2cnc3c2ncn2cnnc32)cc1
Activity (Mus musculus [1]): inactive | Activity (Mus musculus [2]): inactive

c1ccc(Cn2cnc3c2ncn2cnnc32)cc1
Activity (Mus musculus [1]): Active | Activity (Mus musculus [2]): inactive

Cc1ccc(Cn2cnc3c2ncn2cnnc32)cc1
Activity (Mus musculus [1]): inactive | Activity (Mus musculus [2]): inactive

Fc1cccc(Cn2cnc3c(-n4cncn4)ncnc32)c1
ED50 (Mus musculus [3]): 45.9 mg/kg | Activity (Mus musculus [1]): Active | Activity (Mus musculus [2]): inactive | Ratio TD50/ED50 (Mus musculus [4]): 8.3 | TD50 at 1 min [5]: 384 mg/kg

CCCCCCCCCCn1cnc2c(-n3ccnc3)ncnc21
Activity (Mus musculus [1]): Active | Activity (Mus musculus [2]): inactive

CCCCCCn1cnc2c1ncn1cnnc21
ED50 (Mus musculus [3]): 51.2 mg/kg | Activity (Mus musculus [1]): Active | Activity (Mus musculus [2]): inactive | Ratio TD50/ED50 (Mus musculus [4]): 2 | TD50 at 1 min [5]: 102 mg/kg

CCCCCCCCn1cnc2c1ncn1cnnc21
Activity (Mus musculus [1]): Active | Activity (Mus musculus [2]): inactive

Fc1ccccc1Cn1cnc2c(-n3ccnc3)ncnc21
ED50 (Mus musculus [3]): 61.4 mg/kg | Activity (Mus musculus [1]): Active | Activity (Mus musculus [2]): inactive | Ratio TD50/ED50 (Mus musculus [4]): 1.8 | TD50 at 1 min [5]: 115 mg/kg

Clc1ccc(Cn2cnc3c2ncn2cnnc32)cc1
Activity (Mus musculus [1]): inactive | Activity (Mus musculus [2]): inactive

Clc1cccc(Cn2cnc3c2ncn2cnnc32)c1
Activity (Mus musculus [1]): inactive | Activity (Mus musculus [2]): inactive

Fc1ccccc1Cn1cnc2c(Sc3ncn[nH]3)ncnc21
Activity (Mus musculus [1]): inactive | Activity (Mus musculus [2]): inactive

Clc1ccc(Cn2cnc3c(-n4cncn4)ncnc32)cc1
Activity (Mus musculus [1]): inactive | Activity (Mus musculus [2]): inactive
